{"data": "Published values pooled from the literature", "target": "Tyrosine-protein kinase receptor TYRO3 (TYRO3, Homo sapiens, UniProt Q06418)", "note": "Lines come from different studies, so protocols differ."}
{"SMILES": "N#CCCc1ccc2c(c1)-c1[nH]c3ccc([N+](=O)[O-])cc3c1CC(=O)N2", "read-out": "cell-free assay", "tested at": "0.5 µM", "endpoint": "remaining signal", "value": "94.8%"}
{"SMILES": "CCCOc1ccc([C@@H]2[C@@H](C(=O)O)[C@H](c3ccc4c(c3)OCO4)CN2CC(=O)Nc2c(CC)cccc2CC)cc1", "read-out": "cell-free assay", "technique": "competition with immobilised ligand", "tested at": "1 µM", "endpoint": "remaining binding", "value": "94%"}
{"SMILES": "CC(C)(C)c1nc2c(s1)c1nc(N)ncc1c1ccc(NS(=O)(=O)c3c(F)cccc3F)c(F)c12", "read-out": "enzyme activity", "mode": "inhibitor", "technique": "radiometric", "tested at": "1 µM", "endpoint": "remaining activity", "value": "91%"}
{"SMILES": "Cn1cc(Cl)c2c(Oc3c(F)cc(Nc4cc(Cl)nc(N)n4)cc3F)ccnc21", "read-out": "cell-free assay", "technique": "competition with immobilised ligand", "tested at": "0.1 µM", "endpoint": "remaining binding", "value": "80%"}
{"SMILES": "C=CC(=O)Nc1cc(Nc2nccc(Nc3cc(Cl)c(F)cc3C(C)(C)O)n2)c(OC)cc1N1CC[C@@H](N(C)C)C1", "read-out": "enzyme activity", "mode": "inhibitor", "tested at": "1 µM", "endpoint": "inhibition", "value": "5%"}
{"SMILES": "Cc1ccc(C(=O)Nc2ccc(CN3CCN(C)CC3)c(C(F)(F)F)c2)cc1C#Cc1cnc2cccnn12", "read-out": "cell-free assay", "tested at": "23.5 nM", "endpoint": "remaining signal", "value": "73%"}
{"SMILES": "COc1cc(Cl)c(C(=O)N[C@@H](CN[C@H]2CC[C@@H](N)CC2)Cc2ccc(C#N)cc2)cc1-c1ccc(CN[C@H](C)c2ccc(C)cc2)o1", "read-out": "enzyme activity", "mode": "inhibitor", "tested at": "1 µM", "endpoint": "remaining activity", "value": "85%"}
{"SMILES": "CC1CCCN1c1nccc(-c2cnn3ncccc23)n1 (centres unmarked)", "read-out": "binding", "tested at": "1 µM", "endpoint": "remaining binding", "value": "79%"}
{"SMILES": "C[C@@]1(Cc2ccc(C#N)cc2)C(=O)N(c2cc(Cl)cc(Cl)c2)c2ncc(C(=O)NC3(c4nc(C5CCC5)no4)CC3)n21", "read-out": "cell-free assay", "technique": "competition with immobilised ligand", "tested at": "1 µM", "endpoint": "remaining binding", "value": "100%"}
{"SMILES": "CC(C)c1ccc(NC(=O)c2cccs2)c(-c2nc3ccccc3[nH]c2=O)c1", "read-out": "enzyme activity", "mode": "inhibitor", "tested at": "1 µM", "endpoint": "activity vs control", "value": "103%"}
{"SMILES": "O=C(Nc1cnn(-c2csc(C(=O)NC3COC3)c2)c1)Nc1c(F)cccc1Cl", "read-out": "enzyme activity", "mode": "inhibitor", "tested at": "5 µM", "endpoint": "remaining activity", "value": "68.4%"}
{"SMILES": "Cn1c2c(c3ccc(Cl)c(Cl)c31)C(C#N)C1(CCN(C(=O)OC(C)(C)C)CC1)NC2=O (racemic)", "read-out": "thermal stability", "technique": "DSF", "tested at": "10 µM", "endpoint": "ΔTm", "value": "0 °C"}
{"SMILES": "CCN(CC)c1ccc(C2=NNC(=O)CC2C)cc1[N+](=O)[O-] (centres unmarked)", "read-out": "enzyme activity", "mode": "inhibitor", "tested at": "10 µM", "endpoint": "remaining activity", "value": "95%"}
{"SMILES": "COc1cc2ncnc(Nc3ccc(Oc4ccccc4)cc3C)c2cc1OC", "read-out": "enzyme activity", "mode": "inhibitor", "tested at": "1 µM", "endpoint": "inhibition", "value": "70%"}
{"SMILES": "CNC(=O)c1cc(Oc2ccc(NC(=O)Nc3ccc(Cl)c(C(F)(F)F)c3)cc2)ccn1", "read-out": "cell-free assay", "tested at": "0.5 µM", "endpoint": "remaining signal", "value": "91.7%"}
{"SMILES": "CCCCN(CCCC)C(=O)CN1C[C@@H](c2cc(OC)c3c(c2)OCO3)[C@H](C(=O)O)[C@H]1CC(C)(C)CCC", "read-out": "cell-free assay", "technique": "competition with immobilised ligand", "tested at": "1 µM", "endpoint": "remaining binding", "value": "97.1%"}
{"SMILES": "CN1CC(Oc2cnc(C#N)cc2-c2ccn3nc(NC(=O)C4CC4)cc3c2)C1", "read-out": "enzyme activity", "mode": "inhibitor", "tested at": "1 µM", "endpoint": "inhibition", "value": "-2%"}
{"SMILES": "Nc1cnc(N2CCc3cc(S(=O)(=O)Nc4c(F)cc(Cl)cc4F)cc(N4CCCC4=O)c32)nc1", "read-out": "cell-free assay", "technique": "competition with immobilised ligand", "tested at": "1 µM", "endpoint": "remaining binding", "value": "100%"}
{"SMILES": "CCCOc1ccc(OC)c(F)c1C(=O)c1ccc(C(=O)N[C@@H]2CNC[C@H]2NC(=O)c2ccc3[nH]ncc3c2)cc1", "read-out": "enzyme activity", "mode": "inhibitor", "tested at": "10 µM", "endpoint": "remaining activity", "value": "51%"}
{"SMILES": "Cn1c2c(c3ccccc31)C(C#N)C(C)(C)NC2=O (centres unmarked)", "read-out": "thermal stability", "technique": "DSF", "tested at": "10 µM", "endpoint": "ΔTm", "value": "-0.1 °C"}
{"SMILES": "CCN(CC)CCNC(=O)c1c(C)[nH]c(/C=C2\\C(=O)Nc3ccc(F)cc32)c1C", "read-out": "cell-free assay", "tested at": "0.3 µM", "endpoint": "inhibition", "value": "72%"}
{"SMILES": "O=C1NC(=O)c2cc(Nc3ccc(F)cc3)c(Nc3ccc(F)cc3)cc21", "read-out": "cell-free assay", "tested at": "0.5 µM", "endpoint": "remaining signal", "value": "94.8%"}
{"SMILES": "Cc1c(C(=O)O)cc(-c2ccc(C3CCNCC3)cc2)c2ccc(-c3ccc(C(F)(F)F)cc3)cc12", "read-out": "cell-free assay", "technique": "competition with immobilised ligand", "tested at": "1 µM", "endpoint": "remaining binding", "value": "100%"}
{"SMILES": "Cc1cc(NC(=O)c2cccc3cc(-c4cccc5[nH]nc(N)c45)ccc23)ccc1F", "read-out": "enzyme activity", "mode": "inhibitor", "tested at": "0.1 µM", "endpoint": "activity vs control", "value": "99%"}
{"SMILES": "O=C1CCc2cc(Nc3cc(OC4CCOCC4)c([N+](=O)[O-])cc3Cl)ccc2N1", "read-out": "cell-free assay", "technique": "competition with immobilised ligand", "tested at": "1 µM", "endpoint": "remaining binding", "value": "100%"}
{"SMILES": "Cn1c2c(c3ccc(Cl)c(Cl)c31)C(C#N)C1(CCNCC1)NC2=O (racemic)", "read-out": "thermal stability", "technique": "DSF", "tested at": "10 µM", "endpoint": "ΔTm", "value": "-0.4 °C"}
{"SMILES": "Cc1cnc(NC2CCOCC2)nc1-n1cnc(C(=O)NC(CN)c2cc(F)cc(Cl)c2)c1 (centres unmarked)", "read-out": "enzyme activity", "mode": "inhibitor", "technique": "radiometric", "tested at": "1 µM", "endpoint": "remaining activity", "value": "118%"}
{"SMILES": "COCCOc1nc(-c2ccc(Cl)nc2)nc2c1CN(C(=O)c1ncn3ccccc13)CC2", "read-out": "cell-free assay", "technique": "competition with immobilised ligand", "tested at": "0.1 µM", "endpoint": "remaining binding", "value": "100%"}
{"SMILES": "Cc1ccc(Nc2nccc(N(C)c3ccc4c(C)n(C)nc4c3)n2)cc1S(N)(=O)=O", "read-out": "cell-free assay", "tested at": "0.3 µM", "endpoint": "inhibition", "value": "26%"}
